An excerpt weighted towards active compounds, which were near 1.7% of everything screened.
SUMO1-SIM PPI: modulators of SUMO1 protein-protein interactions, primary screen, biochemical, uHTS. 0.33% of 360,000 active. AID 602429, 2012. inhibition, % at 20 µM. SUMO1 binding to a labelled peptide, TR-FRET, 1 h; in the data active = inhibition above about 37%
Target sequence (P63165 whole entry, looked up): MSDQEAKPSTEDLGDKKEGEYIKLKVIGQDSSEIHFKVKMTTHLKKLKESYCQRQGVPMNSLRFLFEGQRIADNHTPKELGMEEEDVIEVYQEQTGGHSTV
STEP block: STEP phosphatase inhibitors, primary screen, biochemical, fluorescence intensity, uHTS; 0.25% of 360,000 active; recombinant STEP, OMFP fluorogenic substrate; inhibition, % at 20 µM;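 active = inhibition at 20 µM, scaled per plate between control wells, above about 37%, limit read from the data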
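Assay system: isolated STEP enzyme. Buffer or medium: pH 6.0 Bis-Tris with DTT and Tween 20. Also added: fluorogenic phosphatase substrate OMFP at 25 µM final. Dosing: 20 µM, 1% DMSO. Timing: 20 min reaction, room temperature, in the dark. Measured by: fluorescence intensity, excitation 480 nm, emission 540 nm. Evaluation: normalized % inhibition.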
DNMT1 block: human DNMT1 methyltransferase inhibitors, primary screen, biochemical, molecular beacon, fluorescence, HinP1I cleavage, uHTS | inhibition (reported as % activation of signal), % at 10 µM | 0.83% of 360,000 active; in the data active = inhibition above about 50%
Scp1 inh: Scp-1 phosphatase inhibitors, primary screen, biochemical, colorimetric, uHTS; Carboxy-terminal domain RNA polymerase II polypeptide A small phosphatase 1 (Homo …; Recombinant Scp1, phosphopeptide, malachite green phosphate absorbance; inhibition, % at 20 µM; 0.88% of 340,000 active; AID 493091, 2011;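 active = inhibition above about 50% at 20 µM, limit read from the data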
Target sequence (Q9GZU7 76-261 limits assumed): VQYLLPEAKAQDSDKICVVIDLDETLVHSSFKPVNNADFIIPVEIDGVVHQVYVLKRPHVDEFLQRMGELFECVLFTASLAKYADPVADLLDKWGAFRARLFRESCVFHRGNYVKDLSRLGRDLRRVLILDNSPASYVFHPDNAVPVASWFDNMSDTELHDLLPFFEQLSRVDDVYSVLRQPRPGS
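Times: enzyme reaction 45 min at room temperature, colour 5 min, stabilisation 30 min. Material: SCP-1 catalytic fragment, aa 76-261. Medium: Acidic Tris acetate buffer with magnesium and detergent. Signal: colorimetric free-phosphate detection, absorbance 630 nm. Read-out basis: % inhibition of SCP-1 phosphate liberation. Reagent: Phosphorylated 17-residue peptide substrate.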
LMPTP block: LMPTP phosphatase inhibitors, primary screen, biochemical, fluorescence intensity, uHTS; recombinant LMPTP-A, OMFP fluorogenic substrate; inhibition, % at 20 µM; AID 651560, 2012; 0.22% of 360,000 active; Low molecular weight phosphotyrosine protein phosphatase (Homo sapiens), P24666;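 active = compounds that cut the enzyme signal by at least half of the control window in the single-dose screen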
Target sequence (P24666 whole entry, looked up): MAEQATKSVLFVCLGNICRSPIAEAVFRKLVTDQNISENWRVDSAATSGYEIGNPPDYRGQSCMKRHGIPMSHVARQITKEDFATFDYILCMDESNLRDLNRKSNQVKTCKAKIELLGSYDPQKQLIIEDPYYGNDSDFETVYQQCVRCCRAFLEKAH
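Test system: LMPTP-A phosphatase enzyme; input: 0.625 nM LMPTP-A final; reagent: OMFP substrate, 400 µM final; compound dosing: 20 µM single dose, 3% DMSO; incubation: 50 min dark incubation at room temperature; measured by: endpoint fluorescence intensity from OMFP dephosphorylation; measure: % inhibition relative to no-enzyme and uninhibited control wells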
Scp1 confirm: Scp-1 phosphatase inhibitors, retest, confirmation, biochemical, colorimetric, single concentration | inhibition, % at 20 µM | shares compounds with Scp1 inh | recombinant SCP-1 catalytic domain, phosphate release, malachite green absorbance | AID 540281, 2011 | 61% of 2,500 active
Scp-1 MG ctr: colorimetric readout interference by compounds, confirmation, artefact control for Scp-1 inhibitor project, biochemical, single concentration. apparent inhibition (interference), % at 20 µM. shares compounds with Scp1 inh. Colorimetric interference counterscreen, malachite green absorbance 630 nm. 2,500 tested, under 10 active. AID 540313, 2011;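 note: compounds added after enzyme reaction finished so only phosphate colour detection is probed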
Scp-1 Tm shift: Scp-1 binding by thermal shift, confirmation, orthogonal assay for Scp-1 inhibitor project, biophysical, differential scanning fluorimetry | thermal shift relative to vanadate control, % at 40 µM | shares compounds with Scp1 inh | Recombinant SCP1, Sypro Orange thermal shift Tm | 25% of 1,500 active;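 active = substances whose mean melting-temperature shift, as a percentage of the reference inhibitor's shift, reaches about 5.3%, limit read from the data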
DNMT1 interf DR: spectral interference with molecular beacon fluorescence, dose response, artefact control for DNMT1 inhibitor project, biochemical, fluorescent molecular beacon; shares compounds with DNMT1 block; spectral interference counter-screen; IC50, µM; 200 tested, under 10 active; AID 602382, 2012; call rule not given here
DNMT1 confirm: DNMT1 methyltransferase inhibitor retest, confirmation, biochemical, molecular beacon, fluorescence, single concentration; 8% of 2,300 active; shares compounds with DNMT1 block; AID 602385, 2012; DNMT1 molecular beacon HinP1I cleavage; inhibition, % at 10 µM;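 active = average inhibition of at least 30% in the single-concentration confirmation test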
DNMT1 interf: shows spectral interference in the DNMT1 beacon assay; shares compounds with DNMT1 block; DNMT1 molecular beacon spectral interference counterscreen, fluorescence 485/520; activation (fluorescence interference), % at 10 µM; 1% of 2,300 active;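 active = activation of at least 30% at 10 µM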;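 note: DNMT1 catalytic domain with a HinP1I cleavage step and a FAM/dabcyl DNA beacon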
STEP inh conf: STEP phosphatase inhibitor hit confirmation, biochemical, fluorescence intensity, single concentration; shares compounds with STEP block; 32% of 520 active; inhibition, % at 20 µM; recombinant STEP, OMFP fluorogenic substrate; call rule not given here
Of the large screens only hits and unclear results are named; the others gave an inactive call (follow-up assays come after a bar, where shown).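 Rule for the calls, unless noted: active = inhibition of at least 30% at 20 µM; inactive = the rest.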

CCCCCCCCCn1c2c(c(=N)c3c1CCC3)CCC2	none
CN(Cc1ccccc1)C(=O)C1CCN(S(=O)(=O)c2cc([N+](=O)[O-])ccc2Cl)CC1	none
O=C(N/N=C/c1cccc([N+](=O)[O-])c1)c1cc2c(ccc3ccccc32)o1	STEP block 98.6, Scp1 inh 98.8, LMPTP block 64.4 | Scp1 confirm 68.2 | Scp-1 MG ctr inactive | Scp-1 Tm shift inactive | STEP inh conf inactive
COc1cc(/C=C2\SC(=Nc3ccccc3)NC2=O)cc(Cl)c1O	none
Cc1ccsc1-c1cc2nc(NCCCN(C)C)n(C)c(=O)c2s1	none (no result: Scp1 inh)
Cc1cc(NC(=O)CCC(=O)N(CCC(C)C)C(C(=O)NCC2CCCO2)c2ccccc2C)no1 (centres undefined)	none
CC(=O)N1CCN(C(=O)COC(=O)/C=C/c2ccc(C(F)(F)F)cc2)CC1	none
O=C(OCC12CC3CC(CC(C3)C1)C2)c1ccc(NCc2cc(O)ccc2O)cc1	none
COc1cc(/C=C(\CCC(=O)O)c2nc3ccccc3s2)ccc1OCC(=O)Nc1c(Cl)cccc1Cl	SUMO1-SIM PPI 95.0, STEP block 49.2, DNMT1 block 52.3, Scp1 inh 74.9 | Scp1 confirm 51.9 | Scp-1 MG ctr inactive | Scp-1 Tm shift inactive | DNMT1 interf DR inactive | DNMT1 confirm 70.1 | DNMT1 interf inactive | STEP inh conf inactive
O=S(=O)(Nc1ccccc1)c1cccc2nsnc12	STEP block 84, Scp1 inh 78, LMPTP block 58 | Scp1 confirm 59 | Scp-1 MG ctr inactive | Scp-1 Tm shift inactive | STEP inh conf 40
COc1cccc(C(C)(O)c2nc(-c3ccc(C)c(C)c3)cs2)c1 (centres undefined)	none (no result: Scp1 inh)
COc1ccc(NC(=O)/C(C#N)=C\c2ccc(OCc3ccc(C(=O)O)cc3)c(OC)c2)cc1	STEP block 89, Scp1 inh 75, LMPTP block 76 | Scp1 confirm 62 | Scp-1 MG ctr inactive | Scp-1 Tm shift inactive | STEP inh conf inactive
CCc1ccc(N=C2NC(=O)/C(=C/c3ccc(OCC(=O)O)cc3)S2)cc1	STEP block 41.4, Scp1 inh 74.2 | Scp1 confirm 42.4 | Scp-1 MG ctr inactive | Scp-1 Tm shift inactive | STEP inh conf 70.5
CCc1ccc(OCC(=O)Nc2ccc(-c3nc4ccccc4o3)c(O)c2)cc1	STEP block 66, DNMT1 block 77, Scp1 inh 100 | Scp1 confirm 73 | Scp-1 MG ctr inactive | Scp-1 Tm shift inactive | DNMT1 confirm inactive | DNMT1 interf inactive | STEP inh conf 19
O=C(CCNc1n[nH]c(=O)[nH]c1=O)N/N=C\c1cccc(OCc2ccccc2)c1	none
CS(=O)(=O)c1ccc(Cl)c(NC(=O)CNC(=O)c2ccc3c(c2)OCO3)c1	none
O=C(N/N=C/c1cccc([N+](=O)[O-])c1)c1cc2ccccc2o1	STEP block 63, DNMT1 block 94, Scp1 inh 51 | Scp1 confirm inactive | Scp-1 MG ctr inactive | DNMT1 confirm inactive | DNMT1 interf inactive | STEP inh conf inactive
C/C(CC(=O)Nc1ccc2c(c1)OCCO2)=N\NC(=O)COc1cccc(C)c1	none
Cc1ccc(-c2nc3s/c(=C\c4ccco4)c(=O)n3n2)cc1	DNMT1 block 79, Scp1 inh 67 | Scp1 confirm 49 | Scp-1 MG ctr inactive | Scp-1 Tm shift inactive | DNMT1 confirm inactive | DNMT1 interf inactive
Cc1ccccc1NC(=O)COc1coc(CN2CCN(c3ccccc3)CC2)cc1=O	none
O=C1NC(=Nc2cccnc2)S/C1=C/c1ccc(F)cc1	STEP block 61.2, Scp1 inh 87.4 | Scp1 confirm 50.4 | Scp-1 MG ctr inactive | Scp-1 Tm shift inactive | STEP inh conf inactive
Cc1cccc(Nc2nn3c(=O)c4ccccc4nc3s2)c1	STEP block 96, DNMT1 block 94, Scp1 inh 106 | Scp1 confirm 69 | Scp-1 MG ctr inactive | Scp-1 Tm shift inactive | DNMT1 confirm inactive | DNMT1 interf inactive | STEP inh conf 29
CCC1(c2ccccc2)NC(=O)N(CC(=O)N(C)CC(=O)Nc2c(C)cccc2C)C1=O (centres undefined)	none | Scp1 confirm inactive | Scp-1 MG ctr inactive
O=C(N/N=C/c1ccoc1)c1cc(O)cc(O)c1	SUMO1-SIM PPI 43, STEP block 61, DNMT1 block 93, Scp1 inh 63 | Scp1 confirm 58 | Scp-1 MG ctr inactive | Scp-1 Tm shift inactive | DNMT1 interf DR inactive | DNMT1 confirm inactive | DNMT1 interf inactive | STEP inh conf 98
COc1ccccc1/C=C/C=N/n1c(-c2ccco2)n[nH]c1=S	none
O=C(O)c1ccc(/C=N/NC(=O)c2cc3c(ccc4ccccc43)o2)cc1	STEP block 98.4, Scp1 inh 79.2, LMPTP block 66.7 | Scp1 confirm 71.2 | Scp-1 MG ctr inactive | Scp-1 Tm shift inactive | STEP inh conf inactive
